CXCR6 block = inhibitors of human CXCR6 receptor; AID 602244; CHO-K1 PathHunter CXCR6 beta-arrestin, luminescence; 0.36% of 360,000 active; inhibition, % at 20 µM; in the data active means inhibition above about 34%, passing the limit was not always enough;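 further: antagonist mode with CXCL16 agonist at 10 nM final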
Target sequence (O00574 whole entry, looked up): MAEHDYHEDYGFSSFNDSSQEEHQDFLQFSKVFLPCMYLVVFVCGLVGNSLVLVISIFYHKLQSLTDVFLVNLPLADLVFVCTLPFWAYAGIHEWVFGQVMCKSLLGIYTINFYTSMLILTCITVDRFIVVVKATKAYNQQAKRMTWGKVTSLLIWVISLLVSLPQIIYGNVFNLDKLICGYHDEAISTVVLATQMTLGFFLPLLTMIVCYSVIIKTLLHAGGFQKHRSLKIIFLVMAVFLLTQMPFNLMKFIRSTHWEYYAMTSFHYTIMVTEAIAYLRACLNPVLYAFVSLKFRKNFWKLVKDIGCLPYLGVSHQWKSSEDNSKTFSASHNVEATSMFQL
APJ antag = antagonists of human APJ apelin receptor | P35414 | CHO-K1 APJ beta-arrestin complementation, luminescence | inhibition, % at 20 µM | 0.32% of 330,000 active;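 active means inhibition above about 40% at 20 µM, limit read from the data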;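 further: cells challenged with 10 nM apelin-13 agonist together with compound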
CCR6 antag = antagonists of human CCR6 receptor; P51684; CHO-K1 CCR6 PathHunter beta-arrestin, luminescence, CCL20-stimulated; inhibition, % at 20 µM; 0.49% of 340,000 active; AID 493098;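 active means compounds whose inhibition of the agonist-driven luminescence signal at 20 µM reaches about 50%, limit read from the data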;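 further: cells stimulated with CCL20 at 14 nM final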
EBI2 antag = antagonists of human EBI2 receptor; EBI2 beta-arrestin recruitment, luminescence, 7a,25-OHC stimulated; 0.81% of 360,000 active; AID 651636; P32249; inhibition, % at 5 µM; in the data active means inhibition above about 38%;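 further: enzyme fragment complementation signal reports receptor beta-arrestin coupling in cells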
APJ agonist = activates the human apelin receptor APJ; P35414; CHO-K1 APJ PathHunter beta-arrestin, luminescence; 0% DMSO wells, 100% apelin; activation, % at 20 µM; 0.11% of 330,000 active;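 active means activation more than six SD over the plate average, tested at 20 µM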
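system = engineered CHO-K1 APJ arrestin reporter cells | input = 1000 cells per well | timing = overnight seeding, 90 min compound at 25 °C, 1 h detection | measured by = enzyme-fragment complementation luminescence | read-out = beta-arrestin recruitment to APJ as agonist activity, luminescent signal | control set = negative DMSO alone, positive Apelin-13 at 10 nM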
m5-HT2A agonist = activates the mouse 5-HT2A serotonin receptor; P35363; CHO-K1 mHTR2A beta-arrestin complementation, luminescence; percent of 30 µM serotonin response; activation, % at 7.6 µM; 0.66% of 360,000 active;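 active means activation above a run cutoff, the mean activation of all tested compounds plus 3 SD, cut at about 14% in these data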
EBI2 conf = confirmation of human EBI2 receptor antagonists | inhibition, % at 5 µM | shares compounds with EBI2 antag | 29% of 2,400 active | EBI2 beta-arrestin luminescence, 7a,25-OHC antagonism;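 active means inhibition of at least 50%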
EBI2 agonist = counter-screen for EBI2 antagonists: EBI2 agonist activity | shares compounds with EBI2 antag | EBI2-expressing cells, agonist mode, luminescence, 60 min; 0% vehicle, 100% 7α,25-dihydroxycholesterol control | activation, % at 5 µM | 2,400 tested, under 10 active;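 active means activation of at least 50%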
bGal cs = inhibits E. coli beta-galactosidase, counter-screen for EBI2 antagonists. inhibition, % at 5 µM. shares compounds with EBI2 antag. 1% of 2,400 active. purified beta-galactosidase, luminescent Galacton Star, 15 min;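 active means replicate-average signal at least 3 plate SD below neutral wells, shown as high inhibition, flagging enzyme-inhibiting false positives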;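 further: higher means stronger loss of beta-gal luminescence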
A number is an active result; - = inactive; . = no result shown. The list is not random: actives were taken first. Their share in the collection is about 2.1%.

SMILES	CXCR6 block	APJ antag	CCR6 antag	EBI2 antag	APJ agonist	m5-HT2A agonist	EBI2 conf	EBI2 agonist	bGal cs
Cc1occc1C(=O)N1CCN(c2ccccc2)CC1	-	-	-	-	-	-	.	.	.
Cc1cc(C)c(S(=O)(=O)N2CCN(C(=O)C3CCCO3)CC2)c(C)c1 (configuration not stated)	-	-	-	-	-	-	.	.	.
O=C(CN1CCC(n2nnc3cc(C(F)(F)F)ccc32)CC1)NCc1cccs1	-	-	-	58	-	-	-	-	-
O=C1C=C(c2ccc3ccccc3c2)C[C@@H](c2ccc(F)cc2)C1	-	-	-	77	-	-	-	-	-
CC(C)(C)c1nnc(N/N=C/c2ccc(Br)cc2)n(N)c1=O	-	-	-	92	-	-	80	-	-
COc1ccc(S(=O)(=O)N2CCCCCC2)cc1NC(=O)Cc1n[nH]c(=O)c2ccccc12	-	-	-	-	-	-	.	.	.
O=C1C=C(c2cccc3c2oc2ccccc23)C[C@@H](c2ccc(F)cc2)C1	-	-	-	76	-	-	56	-	-
COc1ccc(OCC(=O)N2CCN(c3cccc(Cl)c3)CC2)cc1	-	-	-	86	-	-	71	-	-
CN1C(=O)OC(C)(CCc2ccccc2)C1(C)O (configuration not stated)	-	-	-	-	-	-	.	.	.
CSc1nc2ncc3c(n2n1)CC1c2ccccc2CCN1C3=O (configuration not stated)	-	-	-	-	-	-	.	.	.
CC1CC(C)CN(S(=O)(=O)N2CCCC(C(=O)NCCc3ccc(Cl)cc3)C2)C1 (configuration not stated)	-	-	-	57	-	-	52	-	-
COC(=O)c1ccc2nc(Nc3nc4ccc(F)cc4s3)sc2c1	-	.	-	-	.	-	.	.	.
CCOC(=O)C1(C)Oc2ccccc2C(c2ccc(OC)cc2)=C1C(=O)OC (configuration not stated)	-	.	-	-	.	-	.	.	.
CCc1ccc(N2CC(C(=O)Nc3ccc(C)c(S(=O)(=O)N4CCOCC4)c3)CC2=O)cc1 (configuration not stated)	-	-	-	-	-	-	.	.	.
CCOC(=O)c1ccc(NC(=O)c2ccc(C)c(S(=O)(=O)N3CCOCC3)c2)cc1	-	-	-	-	-	-	.	.	.
Cc1cccc(Cl)c1NC(=O)N1CCCN(c2nc3ccc(Cl)cc3s2)CC1	-	-	-	-	-	-	.	.	.
COC(=O)c1cccc(NS(=O)(=O)c2cccs2)c1C	-	.	-	-	.	-	.	.	.
NS(=O)(=O)c1cccc(NC(=O)COC(=O)/C=C/c2nc3ccccc3s2)c1	-	-	-	-	-	-	.	.	.
NNc1cc(C(=O)O)ccc1Cl	-	-	-	-	-	-	.	.	.
O=C(Nc1cccc(S(=O)(=O)N2CCOCC2)c1)c1ccc(N2CCCC2=O)cc1	-	-	-	-	-	-	.	.	.
O=C(NCCc1ccc(Cl)cc1)C1CCN(S(=O)(=O)c2ccc(Br)s2)CC1	-	-	-	51	-	-	-	-	-
CC(C)C(NC(=O)c1ccc(Cl)cc1)C(=O)NCC1CCCO1 (configuration not stated)	-	-	-	-	-	-	.	.	.
CCOc1ccc(OCC(O)CN2CCN(S(=O)(=O)c3cccc(C(F)(F)F)c3)CC2)cc1 (configuration not stated)	-	.	-	77	.	-	-	-	-
O=C(NCc1ccc2c(c1)OCO2)C1CCN(S(=O)(=O)c2ccc(Br)s2)CC1	-	-	-	44	-	-	-	-	-

Assay outcomes: PubChem, several laboratories
